For experiment [1], the target named is T1, Glucagon receptor (Homo sapiens, UniProt P47871). Put plainly: Inhibitory concentration against binding to the human glucagon receptor (hGR).
Experiment [2] deals with T1, Glucagon receptor. Put plainly: Inhibitory concentration against cAMP production in hGR-CHO cells. The class given is functional, cell-based. In short, it runs like this:
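hGR-CHO cells grown to confluency, preincubated 10 min at 37 °C in assay buffer, then 10 min with 100 µM isobutylmethylxanthine. Test compound at 10 nM to 10 µM final, then glucagon at 10 pM final; 15 min incubation. Stopped with 65% ethanol; extracted cAMP measured by SPA assay. DMSO 0.1% control.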
For orientation: cAMP levels reflect the balance of adenylyl cyclase and phosphodiesterase activity.

Molecules are shown by their SMILES.

T1 sequence (P47871 whole entry): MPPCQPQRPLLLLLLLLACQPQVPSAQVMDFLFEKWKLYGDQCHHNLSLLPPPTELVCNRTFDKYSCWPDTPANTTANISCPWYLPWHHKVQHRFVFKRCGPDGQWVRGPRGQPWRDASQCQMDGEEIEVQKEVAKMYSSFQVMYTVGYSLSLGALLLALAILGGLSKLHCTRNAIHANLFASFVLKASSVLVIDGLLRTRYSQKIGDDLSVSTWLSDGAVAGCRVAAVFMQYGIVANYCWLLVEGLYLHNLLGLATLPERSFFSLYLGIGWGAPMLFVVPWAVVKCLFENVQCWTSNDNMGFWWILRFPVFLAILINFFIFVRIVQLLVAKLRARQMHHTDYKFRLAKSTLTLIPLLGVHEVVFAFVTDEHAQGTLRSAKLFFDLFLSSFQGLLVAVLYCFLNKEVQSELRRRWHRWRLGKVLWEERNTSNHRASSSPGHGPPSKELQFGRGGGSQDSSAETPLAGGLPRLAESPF

`CCCCCc1c(C(C)C)nc(C(C)C)c(CO)c1-c1ccccc1` displayed a 50% inhibitory concentration (IC50) on Glucagon receptor [1] of 1400 nM.
In turn, `CCc1c(C(C)C)nc(C(C)C)c(CO)c1-c1ccccc1` came in with an IC50 at Glucagon receptor [1] of 1800 nM.
On the same count and under the same terms, in the case of `CCCCCc1c(C(C)C)nc(C(C)C)c(C(C)O)c1-c1ccc(F)cc1` (configuration not stated) it was 300 nM.
As for `CCCCCc1c(C(C)C)nc(C(C)C)c(CO)c1-c1ccc(F)cc1`, the IC50 on Glucagon receptor [1] is 700 nM.
As to `CCc1nc(CC)c(CO)c(-c2ccccc2)c1CC`, the IC50 at Glucagon receptor [1] is more than 20000 nM.
Compound `CC(C)c1nc(C(C)C)c(CO)c(-c2ccc(F)cc2)c1CO` showed a 50% inhibitory concentration (IC50) at Glucagon receptor [1] of more than 20000 nM.
With `CCCCc1c(C(C)C)nc(C(C)C)c(C(C)O)c1-c1ccc(F)cc1` (configuration not stated), the 50% inhibitory concentration (IC50) at Glucagon receptor [1] is 250 nM.
The same measure, in the same setting: in the case of `C=Cc1c(C(C)C)nc(C(C)C)c(CO)c1-c1ccc(F)cc1` it was 6000 nM; in that of `COCc1c(C(C)C)nc(C(C)C)c(CO)c1-c1ccc(F)cc1`, 9000 nM; in that of `CCCCCc1c(C(C)C)nc(C(C)C)c([C@@H](C)O)c1-c1ccc(F)cc1` (single isomer, unassigned), 150 nM.
Same read-out and setting: in the case of `COC(=O)c1c(C(C)C)nc(C(C)C)c(CO)c1-c1ccc(F)cc1` it was 9500 nM.
Take `CCCCCc1c(CC)nc(CC)c(CO)c1-c1ccccc1`: at Glucagon receptor [1], the half-inhibitory concentration (IC50) stood at 20000 nM. Against the preceding compound, the IC50 is about 2.1-fold higher.
Regarding `CCc1c(C)nc(C)c(CO)c1-c1ccccc1`, the IC50 on Glucagon receptor [1] was more than 20000 nM.
Regarding `CC(C)=Cc1c(C(C)C)nc(C(C)C)c(CO)c1-c1ccc(F)cc1`, the values for the half-inhibitory concentration (IC50) at Glucagon receptor [1] and against Glucagon receptor [2] were 7000 nM and 2000 nM, respectively.
On to `CCCCCc1c(C)nc(C)c(CO)c1-c1ccccc1`, for which the IC50 on Glucagon receptor [1] is more than 20000 nM.
On the same count and under the same terms, in the case of `CCCCCCc1c(C(C)C)nc(C(C)C)c(CO)c1-c1ccc(F)cc1` it was 350 nM.

By IC50 is commonly meant the concentration that inhibits the measured activity by half.

Values taken from ChEMBL document CHEMBL1135047, “Discovery of 5-hydroxyalkyl-4-phenylpyridines as a new class of glucagon receptor antagonists” (Bioorg Med Chem Lett, 2002).
